pIC50: −log10 of the molar value.
How the values were obtained:
Trypanosoma cruzi [1] = assay: Antitrypanosomal activity against Trypanosoma cruzi Tulahuen 2 epimastigotes assessed as growth inhibition after 5 days; format: functional, organism-based
Summary of the method: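 Epimastigotes were grown axenically at 28 °C in BHI-tryptose with 5% FBS and seeded from a 5–7 day culture at 1 × 10⁶ cells/mL. Drug from a DMSO stock was added (final DMSO ≤0.4%; the control contained 0.4% DMSO). Duplicates were run. A600 was read at day 5, and % inhibition was calculated relative to day-0 and control readings. IC50 = concentration that halves the absorbance ratio.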

Salmonella typhimurium [2] = assay: Mutagenic activity in Salmonella typhimurium TA98 at 5 to 400 ug/plate by Ames test in presence of mouse liver S9 fraction; format: toxicity, organism-based; conditions: salmonella enterica subsp. enterica serovar typhimurium
Summary of the method: (§1)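 Ames plate-incorporation assay with S. typhimurium TA98 in Vogel-Bonner E minimal glucose agar. Toxicity toward the bacteria was checked first. DMSO solutions were run in triplicate at five consecutive third-dilutions, starting at the highest non-toxic dose. Positive controls were 4-nitro-o-phenylenediamine (20.0 μg/plate) and 2-aminofluorene (10.0 μg/plate); DMSO was the negative control. Revertants were counted manually. A compound was called mutagenic when revertants were at least twice the negative control at two or more consecutive doses.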

[3] = Stability of the compound in aqueous solution assessed as compound remaining at 1 mM at pH 6 after 1 hr by TLC analysis; format: physicochemical; conditions: for remaining at 1 h, 1000 µM: aqueous solution, pH 6, read-out: Stability
Summary of the method: (§2)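 DMSO stocks diluted to final 1 mM in KCl·HCl pH 1.0, citrate pH 6.0, Tris·HCl pH 7.4 or borax·HCl pH 9.0 buffer. Incubated 1 h at 37 °C, then ethyl acetate extracts checked by TLC for decomposition products.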

[4] = Stability of the compound in aqueous solution assessed as compound remaining at 1 mM at pH 9 after 1 hr by TLC analysis; format: physicochemical; conditions: for remaining at 1 h, 1000 µM: aqueous solution, pH 9, read-out: Stability; summary of the method: as §2
[5] = Stability of the compound in aqueous solution assessed as compound remaining at 1 mM at pH 7.4 after 1 hr by TLC analysis; format: physicochemical; conditions: for remaining at 1 h, 1000 µM: aqueous solution, pH 7.4, read-out: Stability; summary of the method: as §2
Salmonella typhimurium [6] = assay: Mutagenic activity in Salmonella typhimurium TA98 at 5 to 400 ug/plate by Ames test; format: toxicity, organism-based; conditions: salmonella enterica subsp. enterica serovar typhimurium; summary of the method: as §1
Trypanosoma cruzi [7] = assay: Antitrypanosomal activity against Trypanosoma cruzi Sylvio X-10 amastigotes infected in African green monkey Vero cells assessed as eradication of amastigotes after 72 hrs by Giemsa staining-based assay; conditions: Sylvio X-10, Vero
Trypanosoma cruzi [8] = assay: Antitrypanosomal activity against Trypanosoma cruzi Sylvio X-10 amastigotes infected in African green monkey Vero cells assessed as eradication of amastigotes after 5 days by Giemsa staining-based assay; format: functional, organism-based; conditions: Sylvio X-10, Vero, 120 h
Summary of the method: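 VERO cells in RPMI 1640 with 10% hiFCS were allowed to adhere for 24 h at 37 °C in 5% CO₂, then infected with tissue-derived trypomastigotes at 10:1. Free parasites were washed off after 24 h, and cultures were treated at five compound doses (text gives 72 h / 5 days). Cultures were methanol-fixed and Giemsa-stained, and infected cells were counted among 300. Quadruplicates were run in three independent experiments. IC50/IC90 were obtained by sigmoidal regression.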

[9] = Selectivity index, ratio of IC50 for African green monkey Vero cells to IC50 for Trypanosoma cruzi Sylvio X-10 amastigotes; format: toxicity, cell-based; conditions: read-out: Ratio IC50
Summary of the method: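 VERO cytotoxicity: cells exposed 48 h at 37 °C, 5% CO2 to serial dilutions from a maximum of 2000 μM (DMSO stocks; DMSO <0.1% control); growth inhibition read by MTT at 570 nm. Amastigote IC50: Sylvio X-10-infected VERO cells, five doses, infected cells counted among 300 (Giemsa), quadruplicate, three experiments, sigmoidal fit. SI = IC50 VERO / IC50 amastigote.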

Salmonella typhimurium [10] = assay: Mutagenic activity in Salmonella typhimurium TA98 at 0.005 to 0.4 ug/plate by Ames test in presence of mouse liver S9 fraction; format: toxicity, organism-based; conditions: salmonella enterica subsp. enterica serovar typhimurium
Summary of the method: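 Plate-incorporation Ames test on minimal glucose agar with 500 μL Aroclor-treated mouse liver S9 added. DMSO solutions were tested at five consecutive 3-fold dilutions from the highest non-toxic dose, in triplicate, with a DMSO negative control. Revertants were counted manually; a compound was scored mutagenic when revertants were at least twice the negative control for two or more consecutive doses.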

Salmonella typhimurium [11] = assay: Mutagenic activity in Salmonella typhimurium TA98 at 0.005 to 0.4 ug/plate by Ames test; format: toxicity, organism-based; conditions: salmonella enterica subsp. enterica serovar typhimurium
Summary of the method: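 Direct plate incubation on minimal glucose agar (Vogel-Bonner E). Compound toxicity to the bacteria was checked first. DMSO solutions were tested at five consecutive 3-fold dilutions, starting from the highest non-toxic dose, in triplicate, without metabolic activation. DMSO served as negative control. Revertants were counted manually; mutagenic = revertants at least double the negative control at two or more consecutive doses.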

[12] = Selectivity index, ratio of IC50 for human RBC to IC50 for Trypanosoma cruzi Sylvio X-10 amastigotes
Summary of the method: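 Hemolysis: washed human erythrocytes (2% w/v in PBS) incubated 24 h at 37 °C with compound at final 50, 100 and 200 μM. Ten replicates per concentration. Hemoglobin release read at 405 nm against water lysis as 100%; amphotericin B 1.5 μM was the positive control. SI = IC50 red cells / parasite IC50 (Sylvio X-10 amastigotes or Tulahuen 2 epimastigotes).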

[13] = Trypanosoma cruzi, Tulahuen 2, 120 h

SMILES | pIC50 (Trypanosoma cruzi [1]; [13]) | also measured
C=CCNC(=S)N/N=C/c1ccnc2ccccc12 | 4.77 | 
C=CCNC(=S)N/N=C/c1ccc2ccccc2c1 | 5.27 | 
C=CCNC(=S)N/N=C/c1ccc(SC)cc1 | 5.00 | 
Br.C=CCn1c(-c2ccc(Br)cc2)cs\c1=N/N=C/C=C/c1ccco1 | 5.54 | Activity (Salmonella typhimurium [2]): Non-toxic; remaining at 1 h, 1000 µM [3]: > 95%; remaining at 1 h, 1000 µM [4]: > 95%; remaining at 1 h, 1000 µM [5]: > 95%; Activity (Salmonella typhimurium [6]): Non-toxic
CC(=O)N(C1=NN(C(C)=O)C(c2cccs2)S1)c1ccccc1 (stereo not drawn) | < 4.60 | 
O=C1CS/C(=N\N=C\c2ccc([N+](=O)[O-])s2)N1c1ccccc1 (stereo in doubt; 13) |  | pIC50 (Trypanosoma cruzi [1]): < 4.60
O=C1CS/C(=N\N=C\c2ccc([N+](=O)[O-])s2)N1c1ccccc1 (stereo in doubt; 10) | 4.89 | IC90 (Trypanosoma cruzi [7]): > 25 µM; pIC50 (Trypanosoma cruzi [8]): < 4.60
C=CCn1c(-c2ccc(OC)cc2)cs/c1=N/N=C/c1ccc([N+](=O)[O-])s1 | 5.10 | IC90 (Trypanosoma cruzi [7]): > 25 µM; pIC50 (Trypanosoma cruzi [8]): < 4.60
C=CCNC(=S)N/N=C/C=C/c1cccs1 | < 4.60 | Activity (Salmonella typhimurium [2]): Non-toxic; Activity (Salmonella typhimurium [6]): Non-toxic
C=CCN(C(C)=O)C1=NNC(c2ccc([N+](=O)[O-])s2)S1 (stereo not drawn) | < 4.60 | 
Cc1cs/c(=N\N=C\c2cccs2)n1-c1ccccc1 | < 4.60 | 
O=[N+]([O-])c1ccc(/C=N/N=c2\scc(-c3ccccc3)n2-c2ccccc2)s1 | < 4.60 | 
C=CCn1c(-c2ccc(Cl)cc2)cs/c1=N/N=C/c1cccs1 | < 4.60 | pIC50 (Trypanosoma cruzi [8]): 5.10
C(=N\N=c1/scc(-c2ccccc2)n1-c1ccccc1)/c1ccccc1 | < 4.60 | 
C=CCn1c(-c2ccccc2)cs\c1=N/N=C/C=C/c1cccs1 | < 4.60 | 
C=CCn1c(-c2ccc(OC)cc2)cs\c1=N/N=C/C=C/c1ccco1 | 5.31 | Activity (Salmonella typhimurium [2]): Non-toxic; remaining at 1 h, 1000 µM [3]: > 95%; remaining at 1 h, 1000 µM [4]: > 95%; remaining at 1 h, 1000 µM [5]: > 95%; Activity (Salmonella typhimurium [6]): Non-toxic
C=CCn1c(-c2ccccc2)cs/c1=N\N=C\c1ccc(S(=O)(=O)O)o1 | < 4.60 | 
C=CCn1c(-c2ccc(Cl)cc2)cs/c1=N/N=C/c1ccc([N+](=O)[O-])s1 | 4.85 | IC90 (Trypanosoma cruzi [7]): > 25 µM; pIC50 (Trypanosoma cruzi [8]): < 4.60
C=CCN(C(C)=O)C1=NN(C(C)=O)C(/C=C/c2ccco2)S1 (stereo not drawn) | < 4.60 | 
C=CCn1c(-c2ccccc2)cs/c1=N/N=C/c1cccs1 | < 4.60 | 
C=CCn1c(-c2ccc(Br)cc2)cs\c1=N/N=C/C=C/c1cccs1 | < 4.60 | 

SMILES | pIC50 (Trypanosoma cruzi [1]; [13]) | also measured
C=CCn1c(C)cs/c1=N\N=C\c1ccc(S(=O)(=O)O)o1 | < 4.60 | 
S=C(N/N=C/C=C/c1ccco1)Nc1ccccc1 | 4.96 | 
C=CCn1c(C)cs\c1=N/N=C/C=C/c1ccccc1 | < 4.60 | 
C=CCn1c(C)cs/c1=N\N=C\c1cccs1 | < 4.60 | Stability ([3]; buffer, pH 6, 1 h, 1000 µM): Unstable; IC90 (Trypanosoma cruzi [7]): > 25 µM; Stability ([4]; buffer, pH 9, 1 h, 1000 µM): Unstable; Stability ([5]; buffer, pH 7.4, 1 h, 1000 µM): Unstable; pIC50 (Trypanosoma cruzi [8]): < 4.60
O=[N+]([O-])c1ccc(/C=N/NC(=S)Nc2ccccc2)s1 | 5.40 | selectivity ratio [9]: 20; pIC50 (Trypanosoma cruzi [8]): 5.39
C=CCN1C(=O)CS/C1=N\N=C\c1ccc([N+](=O)[O-])s1 | < 4.60 | IC90 (Trypanosoma cruzi [7]): > 25 µM; pIC50 (Trypanosoma cruzi [8]): < 4.60
C=CCn1c(-c2ccc(Cl)cc2)cs\c1=N/N=C/C=C/c1cccs1 | < 4.60 | 
C=CCN1C(=O)CS/C1=N\N=C\c1cccs1 | < 4.60 | 
C=CCN1C(=O)CS\C1=N/N=C/C=C/c1ccco1 | < 4.60 | 
C=CCNC(=S)N/N=C/c1cncc(Br)c1 | < 4.60 | 
C=CCn1c(C)cs/c1=N\N=C\c1ccc([N+](=O)[O-])s1 | 5.00 | Activity (Salmonella typhimurium [10]): Non-toxic; Activity (Salmonella typhimurium [11]): Non-toxic; pIC50 (Trypanosoma cruzi [8]): 4.98
C=CCNC(=S)N/N=C/c1ccc(Cl)cc1 | 4.96 | 
O=C1CS\C(=N/N=C\C=C\C=C\c2cccs2)N1c1ccccc1 | < 4.60 | 
Cc1cs/c(=N/N=C/C=C/c2ccco2)n1-c1ccccc1 | 4.60 | 
S=C(N/N=C/C=C/C=C/c1cccs1)Nc1ccccc1 | 5.77 | IC90 (Trypanosoma cruzi [7]): > 25 µM; pIC50 (Trypanosoma cruzi [8]): < 4.60
C[C@@H]1[C@H](O)[C@@H](C)/C=C/C=C/C=C/C=C/C=C/C=C/C=C/[C@H](O[C@@H]2O[C@H](C)[C@@H](O)[C@H](N)[C@@H]2O)C[C@@H]2O[C@](O)(C[C@@H](O)C[C@@H](O)[C@H](O)CC[C@@H](O)C[C@@H](O)CC(=O)O[C@H]1C)C[C@H](O)[C@H]2C(=O)O [AMPHOTERICIN B] |  | Ratio IC50 [12]: 10; pIC50 (Trypanosoma cruzi [8]): 5.96
C=CCN(C(C)=O)C1=NNC(c2cccs2)S1 (stereo not drawn) | < 4.60 | 
C=CCn1c(-c2ccccc2)cs/c1=N\N=C\c1ccc([N+](=O)[O-])s1 | 5.22 | selectivity ratio [9]: 5; pIC50 (Trypanosoma cruzi [8]): 4.60
C=CCn1c(-c2ccc(Cl)cc2)cs\c1=N/N=C/C=C/c1ccc([N+](=O)[O-])s1 | 5.00 | IC90 (Trypanosoma cruzi [7]): 25.4 µM; pIC50 (Trypanosoma cruzi [8]): 4.77
C=CCn1c(-c2ccc3ccccc3c2)cs\c1=N/N=C/C=C/c1cccs1 | < 4.60 | 
C=CCNC(=S)N/N=C/c1ccsc1 | < 4.60 | 

SMILES | pIC50 (Trypanosoma cruzi [1]; [13]) | also measured
C=CCn1c(-c2ccccc2)cs/c1=N\N=C\c1ccco1 | < 4.60 | 
C=CCn1c(-c2ccc(Cl)cc2)cs/c1=N\N=C\c1ccc(Cl)cc1 | < 4.60 | 
Br.C=CCn1c(-c2ccc([N+](=O)[O-])cc2)cs\c1=N/N=C/C=C/c1ccco1 | < 4.60 | Activity (Salmonella typhimurium [2]): Toxic; Activity (Salmonella typhimurium [6]): Toxic
S=C(N/N=C/c1ccccc1)Nc1ccccc1 | 4.72 | 
N/C(S)=N/N=C/c1ccc([N+](=O)[O-])s1 | 4.60 | 
C=CCn1c(-c2ccc(Cl)cc2)cs/c1=N\N=C\c1ccc2c(c1)[n+]([O-])c(C)c(C)[n+]2[O-] | 4.82 | 
C=CCn1c(C)cs/c1=N\N=C\c1ccco1 | < 4.60 | 
O=C1CS/C(=N\N=C\c2ccc([N+](=O)[O-])s2)N1 | < 4.60 | 
C=CCNC(=S)N/N=C/c1cc2ccccc2o1 | < 4.60 | 
C=CCNC(=S)N/N=C/C=C/c1ccccc1 | 5.18 | 
C=CCn1c(-c2ccc(Cl)cc2)cs/c1=N\N=C\c1ccsc1 | 4.84 | 
C=CCN1C(=O)CS\C1=N/N=C\C=C\C=C\c1cccs1 | < 4.60 | 
C=CCNC(=S)N/N=C/c1ccc(O)cc1 | < 4.60 | 
C(=C\c1ccco1)/C=N/N=c1/scc(-c2ccccc2)n1-c1ccccc1 | 5.30 | 
C=CCN1C(=O)CS/C1=N/N=C\c1ccc(Cl)cc1 | < 4.60 | 
C=CCn1c(-c2ccc([N+](=O)[O-])cc2)cs\c1=N/N=C/C=C/c1cccs1 | < 4.60 | 
O=C1CS\C(=N/N=C/C=C/c2ccco2)N1c1ccccc1 | < 4.60 | 
C=CCn1c(-c2ccccc2)cs/c1=N/N=C/c1ccc([N+](=O)[O-])s1 | 4.70 | 
C=CCNC(=S)N/N=C/c1ccc2c(c1)OCO2 | < 4.60 | 
C=CCn1c(-c2ccc(OC)cc2)cs\c1=N/N=C/C=C/c1cccs1 | < 4.60 | 
C=CCn1c(-c2ccccc2)cs\c1=N/N=C/C=C/c1ccccc1 | < 4.60 | 

Reference: ChEMBL document CHEMBL3259808, “Optimization of antitrypanosomatid agents: identification of nonmutagenic drug candidates with in vivo activity” (J Med Chem, 2014)
